Sampled rows, rich in hits. Any-hit rate of the full collection: about 6.4%.
TbMetRS inhib: T. brucei MetRS inhibitors, primary screen, biochemical, luminescence; purified T. brucei MetRS, ATP depletion, Kinase-Glo luminescence; inhibition, % at 11.9 µM; hit rate 0.4% among 360,000;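 active = inhibition above a per-plate cutoff of the control wells' mean inhibition plus 3 SD, cut at about 5.5% in these data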;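 also: 0% = DMSO wells median and 100% = median of wells with control inhibitor compound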
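Dosing: 11.9 µM compound single dose, 0.9% DMSO; Assay system: purified T. brucei MetRS enzyme; Measured by: Kinase-Glo luciferase luminescence reporting remaining unconsumed ATP; Schedule: 15 min plus 2 h at 25 °C.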
WT yeast gro inh: growth inhibition of WT strain, primary screen, mitochondrial fusion inhibitor project, WT and mutant strains, chemical genetic. mitochondrial fusion phenotypic screen. inhibition, % at 10 µM. hit rate 2.1% among 190,000. AID 1362, 2008; in the data active = inhibition above about 58%; tested in S. cerevisiae
MPTP inh: mitochondrial permeability transition pore inhibitors, primary screen, biochemical, isolated mouse mitochondria, absorbance; AID 602449, 2012; inhibition, % at 10 µM; Ca2+ swelling absorbance, 30 min; hit rate 1.4% among 360,000;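 active = inhibition of 50% or more, scaled per plate between neutral and stimulator controls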;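 also: 0% = DMSO wells given calcium and 100% = 1 mM EGTA wells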
EBV gp42 inh: Epstein-Barr virus gp42 inhibitors, primary screen, biochemical, uHTS, fluorescence polarization; Glycoprotein 42 (Epstein-Barr virus (strain AG876)), Q1HVG2; Fluorescence polarization binding assay, mP read-out; inhibition, % (tested at 21.74 µM); hit rate 0.42% among 220,000; AID 1085, 2008; in the data active = inhibition above about 50%
Target sequence (Q1HVG2 whole entry, looked up): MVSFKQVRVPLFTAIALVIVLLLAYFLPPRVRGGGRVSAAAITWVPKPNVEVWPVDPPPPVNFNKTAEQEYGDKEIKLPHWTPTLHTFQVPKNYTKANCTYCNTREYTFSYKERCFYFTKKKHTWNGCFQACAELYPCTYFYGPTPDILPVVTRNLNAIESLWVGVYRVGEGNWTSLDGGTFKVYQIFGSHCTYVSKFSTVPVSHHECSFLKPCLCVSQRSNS
NR3A LBD binder: binders of NR3A ligand-binding domain, primary screen, biophysical, differential scanning fluorimetry, uHTS. NR3A LBD differential scanning fluorimetry, Tm shift; 0% = protein alone, 100% = glycine-bound protein. Tm shift relative to glycine control, % at 25 µM. hit rate 2.5% among 340,000;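 active = melting temperature shift of at least 10% of the positive control shift, at one fixed dose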
CHOP inhibitor: inhibitors of CHOP promoter induction, primary screen, cell-based, unfolded protein response, luciferase reporter; CHO-K1 CHOP-promoter luciferase, tunicamycin-induced, 15-18 h; inhibition, % at 10 µM; hit rate 3.8% among 220,000;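 active = compounds that reduced the stress-induced luciferase reporter signal by more than about 70% of percent inhibition, limit read from the data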;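 also: 0% = tunicamycin plus vehicle and 100% = wells without tunicamycin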
Numbers without * were called inactive; / = no result shown.

SMILES	TbMetRS inhib	WT yeast gro inh	MPTP inh	EBV gp42 inh	NR3A LBD binder	CHOP inhibitor
CN(C)c1ccc2c(c1)N=C(c1ccco1)OP2(=S)N1CCOCC1 (centres undefined)	-0.8	-0.3	-1.0	-7.8	1.3	-1.1
O=C1NC(=O)N(CCc2ccc(F)cc2)C(=O)/C1=C\C=C\c1ccccc1	-0.2	-10.6	-4.6	-15.4	-3.2	72.6*
CCCCn1c(=O)c(C(=O)Nc2ccccc2S(N)(=O)=O)c(O)c2ccccc21	-0.7	66.6*	-2.3	3.5	-0.2	77.3*
O=C(N/N=C/c1c(O)n(Cc2ccc(F)cc2)c(=O)[nH]c1=O)c1ccccc1	2.8	/	-0.1	-8.6	-2.7	-3.1
CCOc1ccc(NC(=O)c2c(O)[nH]c(=O)[nH]c2=O)cc1	-0.2	/	-1.4	/	0.5	/
O=C1C(=O)c2ccccc2-c2ccccc21	38.2*	96.8*	2.8	-4.8	-0.8	107.0*
CCCCC/C=C\C/C=C\C/C=C\C/C=C\CCCC(=O)Nc1ccc(O)cc1	/	75.7*	/	-4.9	/	24.8
CCOC(=O)C1SC2(C(F)F)CC1(O)c1c(c(OC)c3occc3c1OC)O2 (centres undefined)	-0.9	63.9*	-0.3	4.5	4.4	10.5
O=C(CCN1CC=C(c2ccccc2)CC1)NCc1ccccc1	0.2	/	-0.1	/	/	/
Cc1sc(-n2c(C)cc(C=C3C(=O)NC(=O)NC3=O)c2C)c(C#N)c1C	/	-12.6	/	-51.4	1.9	80.2*
CCn1c(O)c(C=NCCc2c[nH]c3ccccc23)c(=O)[nH]c1=O	-0.1	7.4	-1.9	-20.2	-3.3	24.9
N#CC1c2ccccc2-n2nncc2CN1S(=O)(=O)c1ccccc1 (centres undefined)	-1.1	/	0.2	/	-0.5	/
CCCCn1c(O)c(/C(CC)=N/N2CCCCC2c2cccnc2)c(=O)[nH]c1=S (centres undefined)	-1.2	58.6*	-0.2	-26.9	-8.5	46.0
O=[N+]([O-])c1ccc(N(CCO)CCO)c2c1no[n+]2[O-]	-0.3	/	21.0	/	/	/
COc1ccc(/C=C/C(=O)c2c(O)n(CCC3=CCCCC3)c(=O)[nH]c2=O)cc1	-1.0	-12.8	-3.2	-46.9	0.8	80.6*
CCOC(=O)c1c(/N=C/c2c(O)n(-c3ccc(F)cc3)c(=S)[nH]c2=O)sc2c1CCCC2	-1.1	-4.6	-0.4	56.5*	3.5	10.8
Cc1oc(-c2ccccc2)nc1CN1C(=O)CN=C(c2ccccc2)c2ccccc21	-0.1	58.4*	0.8	-2.0	-3.9	27.1
CCCCc1nc2ccccc2c(=O)n1-c1ccc(Cl)cc1[N+](=O)[O-]	-0.3	64.2*	-1.1	5.2	-1.0	44.6
CCCCN1C(=O)NC(=O)C2(Cc3c(nc4ccccn4c3=O)N3CCc4ccccc4C32)C1=O (centres undefined)	0.3	21.1	1.9	-7.8	2.7	31.4
O=C(c1ccco1)c1cn(Cc2ccc(Cl)cc2)c2ccccc12	0.1	68.9*	3.7	1.6	-2.5	51.1
C/C(=N\NC(=O)c1ccccc1O)c1c(O)n(C2CCCCC2)c(=O)[nH]c1=O	0.2	/	-0.1	/	12.9*	/
COC(=O)c1cccc(N=Cc2c(O)n(Cc3ccc(F)cc3)c(=O)[nH]c2=O)c1	3.0	/	4.0	-12.2	-0.7	59.9
C=C(C)C(Cc1c(OC)ccc(C(=O)/C=C/c2ccc(O)cc2)c1O)OO (centres undefined)	0.0	/	2.1	/	23.8*	/
CCCCCn1c(=O)c(C(=O)Nc2ccccc2C)c(O)c2ccccc21	0.3	/	4.1	/	-1.2	/
CCCCCn1c(=O)c(C(=O)Nc2ccccc2S(N)(=O)=O)c(O)c2ccccc21	-0.8	76.6*	-2.9	-11.4	-1.4	81.7*
SMILES	TbMetRS inhib	WT yeast gro inh	MPTP inh	EBV gp42 inh	NR3A LBD binder	CHOP inhibitor
C=CCn1c(O)c(C(C)=NCCCn2ccnc2)c(=O)[nH]c1=O	-0.4	/	0.2	-20.7	-1.3	1.9
O=[N+]([O-])c1ccc(Nc2ccccc2)cc1	-1.2	19.0	20.3	-15.3	-4.0	22.9
COc1ccc(Oc2cc(NC(=O)c3nn(C)cc3[N+](=O)[O-])cc([N+](=O)[O-])c2)cc1	0.2	13.1	-0.2	-5.6	15.2*	-54.2
CCOC(=O)c1c(-n2c(C)cc(/C=C3\C(=O)NC(=O)N(C)C3=O)c2C)sc2c1CCCC2	-0.5	37.0	15.0	-15.2	-0.3	76.9*
Cc1cc(/C=C2\C(=O)NC(=O)N(c3ccc(Cl)cc3)C2=O)c(C)n1-c1sc2c(c1C#N)CCCC2	0.5	-4.0	3.5	-72.8	2.4	-22.0
Cc1ccc(C2=NC(C)(C)N3C2C3c2ccc([N+](=O)[O-])cc2)cc1 (centres undefined)	0.1	7.9	1.9	-0.2	0.5	70.3*
COc1cc(/C=C2\C(=O)NC(=O)N(c3ccccc3)C2=O)cc(OC)c1O	-0.9	3.3	3.4	-61.3	11.1*	53.0
CC(C)c1ccc(N=Cc2c(O)n(C3CC3)c(=S)[nH]c2=O)cc1	0.4	/	1.5	0.1	-2.2	84.4*
CN1CCN(c2ccc([N+](=O)[O-])c3no[n+]([O-])c23)CC1	0.0	/	15.0	140.9*	-1.1	106.8*
CCOP(=O)(OCC)C(NC(=O)c1cccc([N+](=O)[O-])c1)C(Cl)(Cl)Cl (centres undefined)	1.6	/	-0.1	-15.2	0.2	-10.0
O=[N+]([O-])c1ccc(C2[C@H]3C(c4ccccc4)=NC4(CCCC4)N23)cc1 (some centres undefined)	-0.6	3.9	-0.6	5.0	-0.2	9.0
CNC(=O)Oc1ccc(-c2cn3cc(C)ccc3n2)cc1	-3.4	35.8	-2.2	-0.9	23.9*	50.4
O=c1[nH]c(=S)n(C2CC2)c(O)c1C=Nc1ccc2c(c1)OCO2	0.0	/	3.8	-9.3	-1.9	-28.7
O=C(/C=C/c1ccc2c(c1)OCO2)c1c(O)n(CCC2=CCCCC2)c(=O)[nH]c1=O	-0.2	-0.5	-2.7	-16.7	-2.2	90.0*
O=C(COC(=O)c1cccc(O)c1)Nc1ccc(Cl)cc1C(=O)c1ccccc1	-0.8	43.9	3.4	6.6	8.9	79.7*
Cc1cc(=O)oc2cc(OCC(=O)N3CCN(Cc4ccccc4)CC3)ccc12	0.0	/	0.5	/	0.4	/
CCC(=O)Nc1ccc(N2CCN(CC)CC2)c(Cl)c1	0.4	70.2*	-3.1	-24.4	-3.5	-10.5
CCCCN1C(=O)NC(=O)C2(Cc3c(nc4c(C)cccn4c3=O)N3CCc4ccccc4C32)C1=O (centres undefined)	0.1	72.0*	7.3	10.2	2.8	64.8
O=C1NC(=O)N(Cc2ccccc2)C(=O)/C1=C\C=C\c1ccco1	-0.3	-7.9	-1.3	-108.7	1.3	90.9*
CC[n+]1c(SC)ccc2cc(OC)ccc21	0.7	70.9*	1.1	-18.7	-1.3	-13.3
C=CCN1C(=O)NC(=O)/C(=C/c2c(CCN(C)C(=O)c3ccccc3)cc3c(c2OC)OCO3)C1=O	0.1	/	12.4	/	-0.5	/
